Reference: ChEMBL document CHEMBL5712912, “Abnormal overexpression of G9a in melanoma cells promotes cancer progression via upregulation of the Notch1 signaling pathway” (Aging (Albany NY), 2020)
Calls of active or inactive are those of the source. No cut-off for these calls is given here.

Experiments:
M14 [1] = test: Induction of apoptosis in human M14 cells assessed as late apoptotic cells at 2 uM by Annexin V-FITC/PI staining based flow cytometry (reference value: 3.10%); format: functional
[2] = target: T1, Histone-lysine N-methyltransferase EHMT2 (Homo sapiens) (UniProt Q96KQ7); test: Inhibition of G9a in human M14 cells assessed as reduction in AKT phosphorylation at 2 uM by Western blot analysis; format: cell-based
T1 sequence (whole entry): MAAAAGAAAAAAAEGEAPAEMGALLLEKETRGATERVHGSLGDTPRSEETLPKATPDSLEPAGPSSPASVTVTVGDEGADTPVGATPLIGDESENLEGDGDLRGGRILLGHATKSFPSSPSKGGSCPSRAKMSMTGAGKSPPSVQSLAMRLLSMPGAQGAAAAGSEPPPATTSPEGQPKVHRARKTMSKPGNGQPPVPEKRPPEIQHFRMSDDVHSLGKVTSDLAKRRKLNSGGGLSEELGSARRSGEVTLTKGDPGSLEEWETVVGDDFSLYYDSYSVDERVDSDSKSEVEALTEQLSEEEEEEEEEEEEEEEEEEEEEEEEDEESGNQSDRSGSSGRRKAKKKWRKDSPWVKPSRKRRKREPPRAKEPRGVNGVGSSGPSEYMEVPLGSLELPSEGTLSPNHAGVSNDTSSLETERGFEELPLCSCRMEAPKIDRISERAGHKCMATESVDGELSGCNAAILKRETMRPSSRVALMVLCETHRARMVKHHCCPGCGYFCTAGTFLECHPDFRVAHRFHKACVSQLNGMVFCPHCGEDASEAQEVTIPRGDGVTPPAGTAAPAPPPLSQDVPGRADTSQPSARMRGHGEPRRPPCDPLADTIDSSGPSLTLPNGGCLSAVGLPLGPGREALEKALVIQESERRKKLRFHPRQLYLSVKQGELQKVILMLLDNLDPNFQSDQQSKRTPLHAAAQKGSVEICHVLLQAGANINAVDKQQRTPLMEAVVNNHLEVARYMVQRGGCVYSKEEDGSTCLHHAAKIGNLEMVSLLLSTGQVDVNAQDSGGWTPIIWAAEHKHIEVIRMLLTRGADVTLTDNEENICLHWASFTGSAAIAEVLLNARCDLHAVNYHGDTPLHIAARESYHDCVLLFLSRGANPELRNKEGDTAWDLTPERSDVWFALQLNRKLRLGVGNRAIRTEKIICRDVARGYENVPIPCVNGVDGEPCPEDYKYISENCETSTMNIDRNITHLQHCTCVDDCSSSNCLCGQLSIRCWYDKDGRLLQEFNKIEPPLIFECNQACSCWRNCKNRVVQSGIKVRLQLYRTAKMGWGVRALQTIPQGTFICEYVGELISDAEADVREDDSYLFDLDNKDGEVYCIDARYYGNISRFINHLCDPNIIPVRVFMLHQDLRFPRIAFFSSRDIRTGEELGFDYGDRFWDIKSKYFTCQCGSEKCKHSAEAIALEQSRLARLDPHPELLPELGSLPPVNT

M14 [3] = test: Induction of apoptosis in human M14 cells overexpressing NCID assessed as early apoptotic cells by Annexin V-FITC/PI staining based flow cytometry (Rvb-0.43%); format: functional; settings: dose 2 µM
A-375 [4] = test: Induction of apoptosis in human A-375 cells overexpressing […] assessed as necrotic cells by Annexin V-FITC/PI staining based flow cytometry (Rvb-1.34%); format: functional; settings: dose 2 µM
A-375 [5] = test: Induction of apoptosis in human A-375 cells overexpressing NICD assessed as increase in cleaved Caspase-3 expression at 2 uM by Western blot analysis; format: functional, cell-based
[6] = target: T1, Histone-lysine N-methyltransferase EHMT2 (Homo sapiens); test: Inhibition of G9a in human A-375 cells assessed as decrease in Notch1 expression at 2 uM by Western blot analysis; format: cell-based
A-375 [7] = test: Induction of apoptosis in human A-375 cells assessed as reduction in Bcl-2 expression at 2 uM by Western blot analysis; format: functional, cell-based
A-375 [8] = test: Antimigratory activity against human A-375 cells at 2 uM by transwell assay; format: functional, cell-based
How it was run: (§1)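 Transwell assay in M14 or A375 cells cultured in high-glucose DMEM with 10% FBS and penicillin/streptomycin; NICD overexpression plasmid transfected with Lipofectamine 2000. Invasion inserts coated with Matrigel diluted 1:6 in serum-free 1640 medium and set at 37 °C for 4 h; migration inserts uncoated, 5000 cells seeded. Control cells received DMSO. Migrated or invaded cells counted.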

[9] = target: T1, Histone-lysine N-methyltransferase EHMT2 (Homo sapiens); test: Inhibition of G9a in human M14 cells overexpressing NICD assessed as reduction in AKT phosphorylation at 2 uM by Western blot analysis; format: cell-based
A-375 [10] = test: Induction of apoptosis in human A-375 cells assessed as live cells at 2 uM by Annexin V-FITC/PI staining based flow cytometry (reference value: 95.1%); format: functional
A-375 [11] = test: Induction of apoptosis in human A-375 cells assessed as increase in cleaved Caspase-3 expression at 2 uM by Western blot analysis; format: functional, cell-based
A-375 [12] = test: Antiinvasive activity against human A-375 cells overexpressing NICD at 2 uM by transwell assay; format: functional, cell-based; how it was run: as §1
A-375 [13] = test: Induction of apoptosis in human A-375 cells overexpressing NICD assessed as reduction in Bcl-2 expression at 2 uM by Western blot analysis; format: functional, cell-based
M14 [14] = test: Antimigratory activity against human M14 cells at 2 uM by transwell assay; format: functional, cell-based; how it was run: as §1
M14 [15] = test: Induction of apoptosis in human M14 cells assessed as increase in cleaved Caspase-3 expression at 2 uM by Western blot analysis; format: functional, cell-based
M14 [16] = test: Induction of apoptosis in human M14 cells overexpressing NICD assessed as increase in cleaved Caspase-3 expression at 2 uM by Western blot analysis; format: functional, cell-based
[17] = Toxicity in human A-375 cells xenografted nude mouse assessed as change in body weight at 5 mg/kg, ip administered every other day for 10 days and measured during compound dosing; format: organism-based; settings: in vivo, 240 h, time 10 day
How it was run: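 Male nude mice, 6 weeks old, were given A375 cells (2X 106) subcutaneously. After one week, animals with palpable xenografts were randomised into two groups: DMSO vehicle, or compound at 5 mg/kg i.p. every other day for 10 days. Tumour volume was measured, and body weight was monitored.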

A-375 [18] = test: Antiinvasive activity against human A-375 cells at 2 uM by transwell assay; format: functional, cell-based; how it was run: as §1
[19] = target: T1, Histone-lysine N-methyltransferase EHMT2 (Homo sapiens); test: Inhibition of G9a in human A-375 cells assessed as reduction in AKT phosphorylation at 2 uM by Western blot analysis; format: cell-based
A-375 [20] = test: Induction of apoptosis in human A-375 cells assessed as early apoptotic cells at 2 uM by Annexin V-FITC/PI staining based flow cytometry (reference value: 0.43%); format: functional
A-375 [21] = test: Antimigratory activity against human A-375 cells overexpressing NICD at 2 uM by transwell assay; format: functional, cell-based; how it was run: as §1
M14 [22] = test: Antiinvasive activity against human M14 cells at 2 uM by transwell assay; format: functional, cell-based; how it was run: as §1
A-375 [23] = test: Antiproliferative activity against human A-375 cells assessed as reduction in cell proliferation at 2 uM by CCK-8 assay; format: functional, cell-based
How it was run: (§2)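 CCK8 proliferation assay. M14 or A375 cells, NICD plasmid-transfected where stated, were seeded at about 1000 cells per well, with 0.1% DMSO-treated cells as control. CCK8 reagent was added every 24 h and incubated 90 min at 37 °C, then OD read at 450 nm to build a proliferation curve. IC50 came from a dose-dependent viability series in A375.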

M14 [24] = test: Antiproliferative activity against human M14 cells overexpressing NICD assessed as reduction in cell proliferation at 2 uM by CCK-8 assay; format: functional, cell-based; how it was run: as §2
[25] = target: T1, Histone-lysine N-methyltransferase EHMT2 (Homo sapiens); test: Inhibition of G9a in human M14 cells assessed as decrease in Notch1 expression at 2 uM by Western blot analysis; format: cell-based
M14 [26] = test: Induction of apoptosis in human M14 cells overexpressing NCID assessed as late apoptotic cells by Annexin V-FITC/PI staining based flow cytometry (Rvb-3.10%); format: functional; settings: dose 2 µM

## COc1cc2c(NC3CCN(C(C)C)CC3)nc(N3CCC(F)(F)CC3)nc2cc1OCCCN1CCCC1
M14 [1]
  Activity: 5.17%
[2]
  inhibition: Active
M14 [3]
  Activity: 0.75%
A-375 [4]
  Activity: 0.76%
A-375 [5]
  Activity: inactive
[6]
  inhibition: Active
A-375 [7]
  Activity: Active
A-375 [8]
  Activity: Active
[9]
  inhibition: inactive
A-375 [10]
  Activity: 89.8%
A-375 [11]
  Activity: Active
A-375 [12]
  Activity: inactive
A-375 [13]
  Activity: inactive
M14 [14]
  Activity: Active
M14 [15]
  Activity: Active
M14 [16]
  Activity: inactive
[17]
  Activity: Non-Toxic
A-375 [18]
  Activity: Active
[19]
  inhibition: Active
A-375 [20]
  Activity: 4.8%
A-375 [21]
  Activity: inactive
M14 [22]
  Activity: Active
A-375 [23]
  Activity: Active
M14 [24]
  Activity: inactive
[25]
  inhibition: Active
M14 [26]
  Activity: 3.59%
